Values joined by “and” are separate entries in the source; they are usually repeats but may differ in a detail not shown here. Equal entries are not always repeated. Where two headings read alike, the source gives them in different places.
Key:
[1] = aqueous solution; cited from earlier work
Mn-hArgI = target: T1, Mn-hArgI (Homo sapiens, UniProt P05089); assay: Inhibition of Mn-hArgI by L-Orn and L-Leu; type: biochemical
T1 sequence (P05089 1-322): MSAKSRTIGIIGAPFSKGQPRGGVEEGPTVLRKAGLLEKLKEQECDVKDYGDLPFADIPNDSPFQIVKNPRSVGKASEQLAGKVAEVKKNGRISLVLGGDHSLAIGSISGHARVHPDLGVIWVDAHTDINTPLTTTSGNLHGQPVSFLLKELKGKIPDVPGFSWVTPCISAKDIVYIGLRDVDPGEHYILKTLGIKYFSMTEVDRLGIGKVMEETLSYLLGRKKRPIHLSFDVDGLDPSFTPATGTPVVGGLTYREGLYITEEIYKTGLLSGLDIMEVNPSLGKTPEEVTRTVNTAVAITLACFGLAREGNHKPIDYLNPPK

hArgII = conditions: cited from earlier work
Co-hArgI = target: T2, Co-hArgI (Homo sapiens, UniProt P05089); assay: Inhibition of Co-hArgI by L-Orn and L-Leu; type: biochemical
T2 sequence (P05089 1-322): T1 sequence (P05089 1-322)

rat Arginase I = rat Arginase I at pH 9.0; cited from earlier work
[2] = rat enzyme; cited from earlier work
[3] = cited from earlier work
[4] = pH rate dependence of manganese and cobalt arginase; type: biochemical; conditions: for apparent pKa of kcat vs pH (one-pKa model) / apparent pKa of 1/KM vs pH, lower pKa / apparent pKa of 1/KM vs pH, upper pKa: 37 °C; for apparent pKa of kcat vs pH (one-pKa model): Co-hArgI value tentative; for apparent pKa of 1/KM vs pH, lower pKa / apparent pKa of 1/KM vs pH, upper pKa: bell shaped curve; for ascending limb pKa of kcat/KM vs pH (fit) / descending limb pKa of kcat/KM vs pH (fit): two pKa Henderson-Hasselbach model
How it was run: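 Mn- or Co-substituted enzyme assayed at 37 °C, at least in triplicate, in 100 mM buffers: acetate (pH 5–5.5), MES (6–6.5), HEPES (7–7.8), Tris (8–9), Capso (9–10.5). L-Arg ranged 30 µM–80 mM depending on pH. Michaelis–Menten fits gave kcat and KM. kcat/KM versus pH fitted to a Henderson–Hasselbalch form for ascending and descending pKa, with Segel correction. Log kcat and 1/KM plotted versus pH.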

melanoma cell line A375 = conditions: for IC50: A375 melanoma cells, MTT
[5] = Steady-state kinetics of L-Arg hydrolysis by purified hArgI; type: biochemical; conditions: for kcat: hydrolysis of L-Arg, 100 mM Hepes buffer; for Fold change KM L-Arg: pH 7.4 vs pH 8.5; for Km: read-out: KM L-Arg
How it was run: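 His6-TEV-tagged human ArgI expressed in E. coli BL21 and IMAC-purified. Loaded with 10 mM CoCl2 or MnSO4 (15 min, 50–55 °C), then exchanged into 100 mM HEPES/10% glycerol, pH 7.4. Concentration taken from A280 in 6 M guanidinium. Enzyme-started reactions quenched with 12 N HCl after 30 s. Urea derivatised with DAMO/thiosemicarbazide/Fe3+ (COLDER) by 15 min boiling, read at A530 with L-Arg blanks. At least triplicate; Michaelis–Menten fit.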

[6] = Serum stability in pooled human serum; type: in vitro ADME; conditions: 1 μM enzyme, 37 °C
How it was run: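 Purified His-tagged hArgI (E. coli BL21, IMAC, metal-loaded with 10 mM CoCl2 or MnSO4, 15 min at 50–55 °C) added at 1 µM to pooled human serum at 37 °C. Aliquots taken at time points and tested in triplicate for hydrolysis of 1 mM L-Arg. Rate versus time fitted to a single exponential or a biphasic decay model to give t1/2.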

[7] = Thermal denaturation by circular dichroism; type: physicochemical; conditions: 100 mM phosphate buffer, pH 7.4, θ222
How it was run: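 Co-substituted enzyme at 6 µM in 100 mM phosphate, pH 7.4. Molar ellipticity at 222 nm monitored from 25 to 90 °C. Fraction denatured calculated as the ratio to the ellipticity of fully unfolded protein. Data fitted to a modified logistic equation for the transition midpoint.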

[8] = Kinetics of deactivation in HEPES buffer with added Co^2+; type: physicochemical; conditions: 100 mM HEPES, pH 7.4, 37 °C, in the presence of 500 μM Co^2+
[9] = system: hepatocellular carcinoma cell line, Hep3b; assay: In vitro cytotoxicity; type: cell-based, human

Molecule: NC(N)=NCCN1CCNCCNCCNCC1.[Zn+2]
- apparent pKa of guanidinium deprotonation [1]: 5.9

Molecule: CC(C)C[C@H](N)C(=O)O [L-Leu, L-Leucine]
- Ki (Mn-hArgI; Ki L-Leu, pH 7.4): 390 ± 40 µM
- Ki (Mn-hArgI; Ki L-Leu, pH 8.5): 640 ± 40 µM
- Fold change Ki L-Leu (Mn-hArgI; pH 7.4 vs pH 8.5): (1.6) fold
- Ki (hArgII): 1 ± 0.1 mM
- Ki (Co-hArgI; Ki L-Leu, pH 7.4): 480 ± 50 µM
- Ki (Co-hArgI; Ki L-Leu, pH 8.5): 1300 µM
- Fold change Ki L-Leu (Co-hArgI; pH 7.4 vs pH 8.5): (2.7) fold

Molecule: NCCCC[C@H](N)C(=O)O [L-Lys]
- Ki (rat Arginase I): 900 µM

Molecule: NCCC[C@H](N)C(=O)O [L-Orn, L-Ornithine]
- Ki (Mn-hArgI; read-out: Ki L-Orn, pH 7.4): 2400 µM
- Ki (Mn-hArgI; read-out: Ki L-Orn, pH 8.5): 530 ± 60 µM
- Ki (Co-hArgI; read-out: Ki L-Orn, pH 7.4): 76 ± 16 µM
- Ki (Co-hArgI; read-out: Ki L-Orn, pH 8.5): 50 ± 7 µM
- Ki (Co-hArgI; read-out: Ki L-Orn, pH 8.5, 37 °C): 64 ± 9 µM

B1: rat Mn-ArgI: rat Arginase I with Mn^2+, literature comparator (protein, UniProt P07824 1-323, looked up)
Arginase-1: MSSKPKPIEIIGAPFSKGQPRGGVEKGPAALRKAGLVEKLKETEYNVRDHGDLAFVDVPNDSPFQIVKNPRSVGKANEQLAAVVAETQKNGTISVVLGGDHSMAIGSISGHARVHPDLCVIWVDAHTDINTPLTTSSGNLHGQPVAFLLKELKGKFPDVPGFSWVTPCISAKDIVYIGLRDVDPGEHYIIKTLGIKYFSMTEVDKLGIGKVMEETFSYLLGRKKRPIHLSFDVDGLDPVFTPATGTPVVGGLSYREGLYITEEIYKTGLLSGLDIMEVNPTLGKTPEEVTRTVNTAVALTLSCFGTKREGNHKPETDYLKPPK
modifications: Mn2+ cofactor
- TM [2]: 75 °C

B2: bovine carboxypeptidase A: bovine carboxypeptidase A with Mn^2+ or Co^2+ as cofactor (protein, UniProt P00730 111-419, looked up)
Carboxypeptidase A1: ARSTNTFNYATYHTLDEIYDFMDLLVAEHPQLVSKLQIGRSYEGRPIYVLKFSTGGSNRPAIWIDLGIHSREWITQATGVWFAKKFTEDYGQDPSFTAILDSMDIFLEIVTNPDGFAFTHSQNRLWRKTRSVTSSSLCVGVDANRNWDAGFGKAGASSSPCSETYHGKYANSEVEVKSIVDFVKDHGNFKAFLSIHSYSQLLLYPYGYTTQSIPDKTELNQVAKSAVEALKSLYGTSYKYGSIITTIYQASGGSIDWSYNQGIKYSFTFELRDTGRYGFLLPASQIIPTAQETWLGVLTIMEHTLNNLY
modifications: Mn2+ or Co2+ cofactor
- acidic limb kinetic pKa ([3]; Co^2+ substitution): 5.3
- acidic limb kinetic pKa ([3]; Mn^2+ as a cofactor): 6.4

B3: metallo-β-lactamase from B. cereus: metallo-β-lactamase from B. cereus with Mn^2+ or Co^2+ cofactor (protein, UniProt P04190 31-257, looked up)
Metallo-beta-lactamase type 2: SQKVEKTVIKNETGTISISQLNKNVWVHTELGSFNGEAVPSNGLVLNTSKGLVLVDSSWDDKLTKELIEMVEKKFQKRVTDVIITHAHADRIGGIKTLKERGIKAHSTALTAELAKKNGYEEPLGDLQTVTNLKFGNMKVETFYPGKGHTEDNIVVWLPQYNILVGGCLVKSTSAKDLGNVADAYVNEWSTSIENVLKRYRNINAVVPGHGEVGDKGLLLHTLDLLK
modifications: Mn2+ or Co2+ cofactor
- pKa ([3]; Co^2+ as the cofactor): 6.9
- pKa ([3]; with Mn^2+): 8.4

B4: Mn-hArgI: recombinant human Arginase I with the native di-nuclear Mn^2+ cofactor (protein, UniProt P05089 1-322, looked up)
Arginase-1: T1 sequence (P05089 1-322)
modifications: Mn2+ cofactor
- apparent pKa of kcat vs pH (one-pKa model) [4]: 8.1 ± 0.05
- apparent pKa of 1/KM vs pH, lower pKa [4]: 7.1 ± 0.1 and 7.1
- apparent pKa of 1/KM vs pH, upper pKa [4]: 10.7 ± 0.3 and 10.7
- fold increase of rate (kcat) with pH ([4]; over the pH range studied (log slope = 0.5)): more than 30 fold
- log kcat slope ([4]; pH 6 to pH 8.5): 0.5
- ascending limb pKa of kcat/KM vs pH (fit) [4]: 8.4 ± 0.1
- descending limb pKa of kcat/KM vs pH (fit) [4]: 11.0 ± 0.1
- IC50 (melanoma cell line A375): 4.1 ± 0.1 nM
- kcat ([5]; pH 7.4, 37 °C): 300 ± 12 s⁻¹ and 300 s⁻¹
- Fold change KM L-Arg [5]: (1. 4) fold
- Km ([5]; pH 7.4, 37 °C, listed as Mn-ArgI): 2330 µM
- Km ([5]; pH 8.5): 1600 µM
- t½ of activity (single exponential loss) [6]: 4.8 ± 0.8 h

B5: Co-hArgI: Co^2+ substituted human Arginase I, recombinant, His6-tagged, expressed in E. coli (protein, UniProt P05089 1-322, looked up)
Arginase-1: T1 sequence (P05089 1-322)
modifications: Co2+ substituted; His6 tag
- apparent pKa of kcat vs pH (one-pKa model) [4]: 5.2 ± 0.1
- apparent pKa of 1/KM vs pH, lower pKa [4]: 7.2 ± 0.1
- apparent pKa of 1/KM vs pH, upper pKa [4]: 9.7 ± 0.1 and 9.7
- log kcat slope ([4]; pH 5 - 6): 0.43
- log kcat slope ([4]; pH 6 – 10.5): ~ 0.03 and 0.03
- ascending limb pKa of kcat/KM vs pH (fit) [4]: 7.4 ± 0.1
- descending limb pKa of kcat/KM vs pH (fit) [4]: 10.0 ± 0.1
- TM (mid-point temperature for unfolding) [7]: 74 °C
- fold increase in cytotoxicity vs Mn-hArgI (melanoma cell line A375): ~ 13 fold
- IC50 (melanoma cell line A375): 0.32 ± 0.06 nM
- kcat ([5]; pH 7.4, 37 °C): 240 ± 14 s⁻¹ and 240 s⁻¹
- Fold change KM L-Arg [5]: (1.4) fold
- Km ([5]; pH 7.4, 37 °C): 190 ± 40 µM
- Km ([5]; pH 8.5): 140 ± 10 µM
- t½ of activity (monophasic sigmoidal loss) [8]: 45 ± 2 h
- fold lower IC50 than Mn-hArgI ([9]; Hep3b): 15 fold
- fold lower IC50 value ([9]; human hepatocellular carcinoma and melanoma cell lines): 12-15 fold

From publication PMC2842482 (ACS chemical biology, 2010)
